Bioassay records: PubChem, The Scripps Research Institute Molecular Screening Center
Most compounds without a hit are left out; they make up all but 4.3% or so of the library.
TAAR1 antag = human TAAR1 antagonism; CHO RD-HGA16 TAAR1, Fluo-8 calcium fluorescence, antagonist; hit rate 1.5% among 360,000; Q96RJ0; AID 624466; inhibition, % at 3 µM;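 active = inhibition above a per-plate cutoff, the mean inhibition of test compounds on that plate plus 3 SD, cut at about 49% in these data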;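 also: 0% = DMSO plus EC80 beta-PEA response and 100% = DMSO alone without agonist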
Target sequence (Q96RJ0 whole entry, looked up): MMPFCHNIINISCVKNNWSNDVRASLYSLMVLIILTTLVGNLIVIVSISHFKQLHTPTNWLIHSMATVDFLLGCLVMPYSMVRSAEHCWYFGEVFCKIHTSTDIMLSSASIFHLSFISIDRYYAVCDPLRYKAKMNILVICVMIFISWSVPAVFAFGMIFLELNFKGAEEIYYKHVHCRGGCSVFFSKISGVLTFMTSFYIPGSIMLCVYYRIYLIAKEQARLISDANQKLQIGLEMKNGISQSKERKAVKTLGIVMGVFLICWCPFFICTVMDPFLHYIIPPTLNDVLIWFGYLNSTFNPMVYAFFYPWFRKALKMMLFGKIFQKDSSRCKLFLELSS
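Assay system: CHO-derived RD-HGA16 cells stably expressing human TAAR1 plus Gα16. Timing: 140 s kinetic read after compound, 140 s after agonist. Technique: kinetic Fluo-8 calcium fluorescence measurement. Measure: % inhibition of agonist calcium response.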
OX1R antag-1 = OX1R (human) antagonism; inhibition, % at 6.6 µM; AID 485270; O43613; hit rate 1.8% among 330,000; OX1R-expressing cells, FRET antagonist read-out; in the data active = inhibition mostly above about 38%, no sharp cut-off; inactive = mostly below about 40%;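 also: 0% = agonist challenge alone and 100% = reference antagonist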
Target sequence (O43613 whole entry, looked up): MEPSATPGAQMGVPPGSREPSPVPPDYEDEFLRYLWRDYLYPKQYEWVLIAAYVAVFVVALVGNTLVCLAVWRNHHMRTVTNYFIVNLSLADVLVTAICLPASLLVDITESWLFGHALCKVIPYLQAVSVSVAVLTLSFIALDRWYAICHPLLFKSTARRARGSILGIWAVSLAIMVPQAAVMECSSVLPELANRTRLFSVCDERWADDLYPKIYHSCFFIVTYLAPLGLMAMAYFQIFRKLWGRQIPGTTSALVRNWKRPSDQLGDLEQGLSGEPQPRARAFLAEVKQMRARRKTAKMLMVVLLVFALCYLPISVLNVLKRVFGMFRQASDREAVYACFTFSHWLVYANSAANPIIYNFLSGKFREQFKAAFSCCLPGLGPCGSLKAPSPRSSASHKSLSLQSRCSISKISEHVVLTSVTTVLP
GalR3 antagonist = human GalR3 antagonism | O60755 | HEK293 GalR3-CNG cAMP membrane potential fluorescence; galR3 body fused to GalR1 C-terminus | inhibition, % at 3 µM | hit rate 0.44% among 360,000 | AID 651719;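 active = inhibition above the screen-wide average plus 3 SD, cut at about 13% in these data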;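 also: forskolin and galanin both at EC90 stimulate the cells; cAMP rise reported by CNG channel membrane potential dye signal; 0% = forskolin plus galanin with DMSO and 100% = forskolin alone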
TAAR1 ag = agonists of human TAAR1 | hit rate 0.99% among 360,000 | activation, % at 3 µM | AID 624467 | CHO RD-HGA16 TAAR1, Fluo-8 calcium fluorescence; vehicle wells 0%, saturating PEA agonist 100% | Q96RJ0;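 active = activation above the mean activation of all test compounds in the run plus 3 SD, cut at about 38% in these data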
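Test system: RD-HGA16 (CHO) cells co-expressing Gα16 and hTAAR1 / Benchmarks: DMSO vehicle as 0%, PEA at EC100 as 100% / Repeats: no replicates (n 1) / Measure: % activation from peak over basal fluorescence ratio, DMSO-to-PEA scaled / Timing: 17-24 h plating, Fluo-8 75 min 37 °C, 30 min RT / Technique: kinetic Fluo-8 calcium fluorescence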
CHO parental Ca = counter-screen: ATP calcium response change in parental CHO cells; hit rate 0.63% among 330,000; AID 463079; inhibition, % at 5.6 µM; parental CHO-K1, ATP-induced calcium, Fluo-8 fluorescence;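 active = inhibition above that plate's mean sample inhibition plus 3 SD, cut at about 26% in these data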;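 also: 0% = ATP-challenged DMSO wells and 100% = DMSO wells without ATP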
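Material: Parental CHO cells | Reagent: ATP | Compound dosing: Single nominal dose of 5.6 µM per compound | Detection: Intracellular calcium via Fluo-8 no-wash fluorescent dye | Read-out: % inhibition of ATP-induced calcium mobilization | Benchmarks: Low control ATP plus DMSO, high control DMSO only | Replicates: Singlicate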
OX1R antag-2 = blocks the human orexin 1 receptor; CHO/OX1R cells, Fluo-8 calcium fluorescence, orexin A; AID 434989; inhibition, % at 5 µM; hit rate 0.43% among 330,000;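 active = inhibition above its plate's threshold, mean inhibition of all tested compounds on the plate plus 3 SD, cut at about 37% in these data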;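 also: 0% = orexin A challenge wells and 100% = SB-334867-A antagonist wells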
nonsel antag count = counter-screen for TAAR1 antagonists: nonselective antagonists | counterscreen cell line, calcium fluorescence, antagonist mode | AID 651780 | shares compounds with TAAR1 antag | inhibition, % at 3 µM | hit rate 77% among 2,400; in the data active = inhibition above about 22%;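 also: CHO-Ga16 host cells stimulated with ATP at an EC80 level; 0% = agonist EC80 plus vehicle and 100% = vehicle without agonist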
TAAR1 antag conf = human TAAR1 antagonism, confirmed; shares compounds with TAAR1 antag; TAAR1-expressing cells, fluorescence antagonist read-out; inhibition, % at 3 µM; hit rate 40% among 2,400; in the data active = inhibition above about 49%;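 also: CHO-Ga16 host cells challenged with agonist PEA near its EC80; 0% = agonist at EC80 plus vehicle and 100% = vehicle with no agonist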
Ga16 ag counter = counter-screen for TAAR1 antagonists: nonselective Ga16 agonists; Ga16-expressing cells, calcium fluorescence, agonist counterscreen; shares compounds with TAAR1 antag; AID 651953; hit rate 18% among 2,400; activation, % at 3 µM; in the data active = activation above about 12%;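 also: 0% = vehicle wells and 100% = saturating stimulus response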
TAAR1 ag counter = counter-screen for human TAAR1 antagonists: TAAR1 agonists | shares compounds with TAAR1 antag | hTAAR1 cell line, fluorescence activation, agonist mode | activation, % at 3 µM | hit rate 2% among 2,400; in the data active = activation above about 37%;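 also: CHO cells stably expressing TAAR1 with calcium dye readout; 0% = DMSO vehicle and 100% = full agonist response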
Active calls of the source: *; / = no result shown.

SMILES | TAAR1 antag | OX1R antag-1 | GalR3 antagonist | TAAR1 ag | CHO parental Ca | OX1R antag-2 | nonsel antag count | TAAR1 antag conf | Ga16 ag counter | TAAR1 ag counter
COc1ccc(C2CC(=O)C(c3ccc(C#N)cc3)=CN2Cc2ccccc2)cc1 (configuration not stated) | 17.6 | / | -9.5 | 2.5 | / | / | / | / | / | /
COc1cc(/C=N/NC(=O)c2cc(-c3c(C)nn(-c4ccccc4)c3C)n[nH]2)ccc1O | 54.2* | 16.3 | 3.8 | 6.7 | -18.9 | -13.4 | 27.5* | 40.8 | 6.2 | 5.6
CCOC(=O)c1cc(-c2nnc(SCC(=O)Nc3ccc(F)cc3)o2)c(C)nc1C | 54.5* | 18.3 | 0.7 | 9.4 | -28.2 | -27.4 | 18.3 | 30.7 | 5.4 | 3.3
O=C1CN(C(=O)COC(=O)c2cccs2)c2ccccc2N1 | 61.0* | 2.2 | -3.2 | 1.0 | -11.7 | -9.2 | 12.5 | 0.6 | 1.8 | 2.4
COC(=O)C(Nc1ccccc1Cl)(c1cc(C)c(O)c(C)c1)C(F)(F)F (configuration not stated) | 83.1* | 35.2 | -3.9 | 8.4 | 4.8 | 5.8 | 8.3 | 40.0 | 4.4 | 8.2
CN1CCN(C(=O)c2cnn(-c3ccccc3)c2NC(=O)c2ccc(Br)cc2)CC1 | -12.8 | 18.8 | -2.5 | 0.3 | -6.8 | -14.9 | / | / | / | /
O=C(Nc1nc(-c2cccs2)cs1)c1ccc(S(=O)(=O)N2CCCC2)cc1 | 29.3 | 18.4 | -6.5 | 4.7 | 12.4 | 18.9 | / | / | / | /
CNC(=S)N/N=C/c1cc(C)n(-c2ccc(Cl)c(Cl)c2)c1C | 70.3* | 10.9 | -6.2 | 30.8 | -12.5 | -5.2 | 28.1* | 61.9* | 29.6* | 59.4*
CCC(C)c1ccccc1N1CC(C(=O)N2CCN(S(=O)(=O)c3cccc([N+](=O)[O-])c3)CC2)CC1=O (configuration not stated) | 16.3 | / | -0.3 | 4.0 | / | / | / | / | / | /
CC[C@]12c3[nH]c4ccc(OC)cc4c3CCN1C(=O)C(CC(=O)NCc1ccco1)C[C@@H]2C(=O)N1CCN(C(=O)c2ccco2)CC1 (some centres not stated) | 4.6 | 4.0 | -6.1 | 4.2 | -10.1 | -13.8 | / | / | / | /
COc1ccccc1CC(=O)NCC1CCCO1 (configuration not stated) | -7.9 | -1.4 | 0.0 | 2.8 | 4.5 | -23.6 | / | / | / | /
Cc1cc(C)n2nc(CNS(=O)(=O)c3cccc([N+](=O)[O-])c3)nc2n1 | -4.9 | 21.4 | -7.8 | 6.6 | -8.3 | -3.0 | / | / | / | /
CCC(CC)=NNc1ccc([N+](=O)[O-])cc1[N+](=O)[O-] | 2.5 | 39.0 | -5.7 | 7.8 | -4.8 | -20.2 | / | / | / | /
CC(C)COc1cccc(-c2cc(C(=O)N/N=C/c3ccncc3)c3ccccc3n2)c1 | 60.8* | / | -1.2 | 3.4 | / | / | 7.9 | 27.1 | 5.6 | 18.1
CN(C)c1ccc(Nc2nc(N)c([N+](=O)[O-])c(N3CCOCC3)n2)cc1 | 54.2* | 34.7 | -0.6 | 14.2 | -20.1 | -24.1 | 21.9* | 35.6 | 6.6 | 5.9
CN(CCOc1ccc(Cl)cc1)C(=O)c1cc(S(=O)(=O)N2CCOCC2)ccc1N1CCCC1 | 67.4* | 5.3 | -4.3 | 17.2 | -31.9 | -20.2 | 21.1 | 35.2 | 7.3 | 4.7
CC(C)(C)OC(=O)NCCCC[C@H](NC(=O)c1nc[nH]c1C(=O)NCC(=O)OCc1ccccc1)C(=O)OC(C)(C)C | 54.9* | 3.1 | -4.0 | 8.2 | -20.8 | -25.3 | 23.3* | 29.2 | 1.4 | -1.4
COc1cc(/C=C/c2ccc3c([N+](=O)[O-])cccc3n2)ccc1OCC(=O)O | 0.0 | 18.2 | 3.2 | -0.2 | -1.3 | -8.6 | / | / | / | /
CCCCN(C=O)c1c(CC)nc2c(OCC(=O)N3CCOCC3)cccn12 | -20.8 | / | -7.9 | 2.3 | / | / | / | / | / | /
O=C(NNc1ccc([N+](=O)[O-])cc1)c1ccco1 | -24.2 | 13.9 | 1.1 | 4.6 | 1.7 | -6.8 | / | / | / | /
CCOC(=O)C1=C(COC(=O)CCNS(=O)(=O)c2ccc(NC(C)=O)cc2)NC(=O)NC1C (configuration not stated) | -39.7 | 29.4 | 3.0 | 9.2 | -4.8 | -4.6 | / | / | / | /
COc1cccc(/C=C2\SC(=S)N(CCC(=O)NNC(=O)c3ccccc3OC)C2=O)c1 | 7.6 | 13.7 | -7.0 | 1.2 | -9.1 | -16.9 | / | / | / | /
COc1cccc(NC(=O)Nc2ccc(C(C)(C)C)cc2)c1 | 86.9* | / | -5.8 | 13.2 | / | / | 51.3* | 75.8* | 14.5* | 13.1
Cc1ccc(-n2c(C)cc(/C=N/NC(N)=S)c2C)cc1 | 89.8* | 12.5 | -3.2 | 2.1 | -7.1 | -15.5 | 16.4 | 91.0* | 7.5 | 17.7
C=CC[C@@H](Cc1ccc(F)cc1)C(=O)OC[C@@H]1CCCN1C(=O)[C@@H](CC=C)CC(=O)N[C@H](CO)Cc1ccccc1 | 65.6* | 6.8 | -8.1 | 26.0 | -6.8 | 15.2 | 35.8* | 34.2 | 8.8 | 9.3
SMILES | TAAR1 antag | OX1R antag-1 | GalR3 antagonist | TAAR1 ag | CHO parental Ca | OX1R antag-2 | nonsel antag count | TAAR1 antag conf | Ga16 ag counter | TAAR1 ag counter
O=C(OCC(=O)N1CCOCC1)c1ccc(Cl)cc1[N+](=O)[O-] | 0.9 | 32.0 | -6.2 | -2.6 | 3.3 | -10.8 | / | / | / | /
COc1ccc(C(=O)Nc2ccc3nc(C)sc3c2)cc1S(=O)(=O)N1CCOCC1 | -8.9 | / | 0.1 | 1.4 | / | / | / | / | / | /
Nc1[nH]c(C(=O)c2ccc(Br)cc2)c(-c2ccccc2)c1C(=O)NCCc1c[nH]c2ccccc12 | -37.7 | / | -6.8 | -0.1 | / | / | / | / | / | /
COc1ccc(-n2cc(-c3ccccc3)c3c(NN4CCOCC4)ncnc32)cc1 | 56.3* | 27.4 | 3.8 | 15.3 | -6.9 | -16.8 | 25.3* | 39.5 | 11.0 | 13.7
O=c1c2ccccc2nc(COc2ccccc2)n1/N=C/c1ccc(O)cc1O | 78.7* | 28.9 | 4.9 | 11.8 | 4.7 | 1.8 | 31.6* | 60.8* | 8.1 | 7.8
COCCNC(=S)N(C)[C@H]1C[C@H]2c3[nH]c4c(-c5ccc6c(c5)OCO6)cccc4c3CCN2C(=O)[C@H]1[C@H](C)O | 61.8* | / | -4.6 | 15.5 | / | / | 29.4* | 45.1 | 4.1 | 7.9
c1ccc(-c2nnc(N3CCCC3)nc2-c2ccccc2)cc1 | 0.1 | / | -8.5 | -0.1 | / | / | / | / | / | /
